Experimental data as given in ChEMBL document CHEMBL4689842, “EUbOPEN Chemogenomics Library wave 1” (2021).

Tested on: U2OS
Assay: Multiplex assay against U2OS
Assay type: toxicity, cell-based
Details: human
Summary of the method: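 Values for tubulin, mitochondrial-mass and membrane-permeability phenotypes are per cents of cells with healthy nuclei. These cells were identified by CellPathfinder machine-learning gating of live cells that had been stained at seeding with Hoechst33342, BioTracker Green Microtubule Cytoskeleton Dye, MitoTracker Red and Annexin V Alexa Fluor 680 and imaged on a CQ1 microscope at 37°C and 5% CO2 after compound addition. The gating first set Hoechst high-intensity objects apart from normal cells, then split normal cells into healthy, pyknosed or fragmented nuclei, and pyknosed cells into mitotic or apoptotic.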

[1] = 12 h, 1 µM, compound concentration 1 uM, replicate 1
[2] = 12 h, 1 µM, compound concentration 1 uM, replicate 2
[3] = 12 h, 10 µM, compound concentration 10 uM, replicate 1
[4] = 12 h, 10 µM, compound concentration 10 uM, replicate 2
[5] = 24 h, 1 µM, compound concentration 1 uM, replicate 1
[6] = 24 h, 1 µM, compound concentration 1 uM, replicate 2
[7] = 24 h, 10 µM, compound concentration 10 uM, replicate 1
[8] = 24 h, 10 µM, compound concentration 10 uM, replicate 2
[9] = 48 h, 1 µM, compound concentration 1 uM, replicate 1
[10] = 48 h, 1 µM, compound concentration 1 uM, replicate 2
[11] = 48 h, 10 µM, compound concentration 10 uM, replicate 1
[12] = 48 h, 10 µM, compound concentration 10 uM, replicate 2

For `Cc1nc(-c2ccc(-c3ccc(C(=O)N4CCc5cc6c(cc54)C4(CCN(C)CC4)CO6)cc3)c(C)c2)no1` [SB-224289], the “Population Apoptotic (%)” value [1] was 50%, the “Population Fragmented Nuclei (%)” value [1] was 11% and the “Population Healthy Nuclei (%)” value [1] was 74%. For the same compound, the “Population Hoechst High Intensity Objects (%)” value [1] was 8%, the “Population Membrane Permeable-Phenotype (%)” value [1] was 6% and the “Population Mitochondria Different-Phenotype (%)” value [1] was 43%. The “Population Mitotic Cells (%)” value [1] was 50%, the “Population Normal (%)” value [1] was 91% and the “Population Pyknosed Nuclei (%)” value [1] was 13%. For the same compound, the “Population Tubulin-Different-Phenotype (%)” value [1] was 46%, the “Total Cell Count” value [1] was 130 and the “Population Apoptotic (%)” value [2] was 28%. For the same compound, the “Population Fragmented Nuclei (%)” value [2] was 4%, the “Population Healthy Nuclei (%)” value [2] was 81% and the “Population Hoechst High Intensity Objects (%)” value [2] was 12%. For the same compound, the “Population Membrane Permeable-Phenotype (%)” value [2] was 10%, the “Population Mitochondria Different-Phenotype (%)” value [2] was 42% and the “Population Mitotic Cells (%)” value [2] was 71%. The “Population Normal (%)” value [2] was 87%, the “Population Pyknosed Nuclei (%)” value [2] was 14% and the “Population Tubulin-Different-Phenotype (%)” value [2] was 37%. For the same compound, the “Total Cell Count” value [2] was 65, the “Population Apoptotic (%)” value [3] was 62% and the “Population Fragmented Nuclei (%)” value [3] was 19%. The “Population Healthy Nuclei (%)” value [3] was 61%, the “Population Hoechst High Intensity Objects (%)” value [3] was 7% and the “Population Membrane Permeable-Phenotype (%)” value [3] was 45%. For the same compound, the “Population Mitochondria Different-Phenotype (%)” value [3] was 98%, the “Population Mitotic Cells (%)” value [3] was 37% and the “Population Normal (%)” value [3] was 92%. The “Population Pyknosed Nuclei (%)” value [3] was 19%, the “Population Tubulin-Different-Phenotype (%)” value [3] was 98% and the “Total Cell Count” value [3] was 147. The “Population Apoptotic (%)” value [4] was 63%, the “Population Fragmented Nuclei (%)” value [4] was 7% and the “Population Healthy Nuclei (%)” value [4] was 77%. The “Population Hoechst High Intensity Objects (%)” value [4] was 11%, the “Population Membrane Permeable-Phenotype (%)” value [4] was 54% and the “Population Mitochondria Different-Phenotype (%)” value [4] was 100%. The “Population Mitotic Cells (%)” value [4] was 36%, the “Population Normal (%)” value [4] was 88% and the “Population Pyknosed Nuclei (%)” value [4] was 15%. For the same compound, the “Population Tubulin-Different-Phenotype (%)” value [4] was 100%, the “Total Cell Count” value [4] was 56 and the “Population Apoptotic (%)” value [5] was 53%. The “Population Healthy Nuclei (%)” value [5] was 75%, the “Population Hoechst High Intensity Objects (%)” value [5] was 6% and the “Population Membrane Permeable-Phenotype (%)” value [5] was 4%. For the same compound, the “Population Mitochondria Different-Phenotype (%)” value [5] was 40%, the “Population Mitotic Cells (%)” value [5] was 46% and the “Population Normal (%)” value [5] was 93%. The “Population Pyknosed Nuclei (%)” value [5] was 9%, the “Population Tubulin-Different-Phenotype (%)” value [5] was 25% and the “Total Cell Count” value [5] was 152. For the same compound, the “Population Apoptotic (%)” value [6] was 0%, the “Population Fragmented Nuclei (%)” value [6] was 15% and the “Population Healthy Nuclei (%)” value [6] was 77%. For the same compound, the “Population Hoechst High Intensity Objects (%)” value [6] was 9%, the “Population Membrane Permeable-Phenotype (%)” value [6] was 6% and the “Population Mitochondria Different-Phenotype (%)” value [6] was 38%. For the same compound, the “Population Mitotic Cells (%)” value [6] was 100%, the “Population Normal (%)” value [6] was 90% and the “Population Pyknosed Nuclei (%)” value [6] was 7%. For the same compound, the “Population Tubulin-Different-Phenotype (%)” value [6] was 22%, the “Total Cell Count” value [6] was 73 and the “Population Apoptotic (%)” value [7] was 75%. The “Population Fragmented Nuclei (%)” value [7] was 24%, the “Population Healthy Nuclei (%)” value [7] was 51% and the “Population Hoechst High Intensity Objects (%)” value [7] was 9%. For the same compound, the “Population Membrane Permeable-Phenotype (%)” value [7] was 84%, the “Population Mitochondria Different-Phenotype (%)” value [7] was 98% and the “Population Mitotic Cells (%)” value [7] was 25%. The “Population Normal (%)” value [7] was 90%, the “Population Pyknosed Nuclei (%)” value [7] was 23% and the “Population Tubulin-Different-Phenotype (%)” value [7] was 98%. For the same compound, the “Total Cell Count” value [7] was 171, the “Population Apoptotic (%)” value [8] was 76% and the “Population Fragmented Nuclei (%)” value [8] was 16%. For the same compound, the “Population Healthy Nuclei (%)” value [8] was 56%, the “Population Hoechst High Intensity Objects (%)” value [8] was 11% and the “Population Membrane Permeable-Phenotype (%)” value [8] was 86%. The “Population Mitochondria Different-Phenotype (%)” value [8] was 100%, the “Population Mitotic Cells (%)” value [8] was 23% and the “Population Normal (%)” value [8] was 88%. The “Population Pyknosed Nuclei (%)” value [8] was 26%, the “Population Tubulin-Different-Phenotype (%)” value [8] was 100% and the “Total Cell Count” value [8] was 63. The “Population Apoptotic (%)” value [9] was 54%, the “Population Fragmented Nuclei (%)” value [9] was 12% and the “Population Healthy Nuclei (%)” value [9] was 77%. The “Population Hoechst High Intensity Objects (%)” value [9] was 6%, the “Population Membrane Permeable-Phenotype (%)” value [9] was 3% and the “Population Mitochondria Different-Phenotype (%)” value [9] was 15%. For the same compound, the “Population Mitotic Cells (%)” value [9] was 45%, the “Population Normal (%)” value [9] was 93% and the “Population Tubulin-Different-Phenotype (%)” value [9] was 15%. The “Total Cell Count” value [9] was 156, the “Population Apoptotic (%)” value [10] was 50% and the “Population Fragmented Nuclei (%)” value [10] was 9%. The “Population Healthy Nuclei (%)” value [10] was 80%, the “Population Hoechst High Intensity Objects (%)” value [10] was 9% and the “Population Membrane Permeable-Phenotype (%)” value [10] was 8%. For the same compound, the “Population Mitochondria Different-Phenotype (%)” value [10] was 14%, the “Population Mitotic Cells (%)” value [10] was 50% and the “Population Normal (%)” value [10] was 90%. The “Population Pyknosed Nuclei (%)” value [10] was 10%, the “Population Tubulin-Different-Phenotype (%)” value [10] was 11% and the “Total Cell Count” value [10] was 88. The “Population Apoptotic (%)” value [11] was 81%, the “Population Fragmented Nuclei (%)” value [11] was 27% and the “Population Healthy Nuclei (%)” value [11] was 28%. The “Population Hoechst High Intensity Objects (%)” value [11] was 15%, the “Population Membrane Permeable-Phenotype (%)” value [11] was 94% and the “Population Mitochondria Different-Phenotype (%)” value [11] was 97%. For the same compound, the “Population Mitotic Cells (%)” value [11] was 18%, the “Population Normal (%)” value [11] was 84% and the “Population Pyknosed Nuclei (%)” value [11] was 44%. The “Population Tubulin-Different-Phenotype (%)” value [11] was 97%, the “Total Cell Count” value [11] was 225 and the “Population Apoptotic (%)” value [12] was 88%. For the same compound, the “Population Fragmented Nuclei (%)” value [12] was 8%, the “Population Healthy Nuclei (%)” value [12] was 46% and the “Population Hoechst High Intensity Objects (%)” value [12] was 18%. The “Population Membrane Permeable-Phenotype (%)” value [12] was 75%, the “Population Mitochondria Different-Phenotype (%)” value [12] was 100% and the “Population Mitotic Cells (%)” value [12] was 11%. The “Population Normal (%)” value [12] was 81%, the “Population Pyknosed Nuclei (%)” value [12] was 45% and the “Population Tubulin-Different-Phenotype (%)” value [12] was 100%. For the same compound, the “Total Cell Count” value [12] was 85.
